From ChEMBL document CHEMBL4118063, “Design, synthesis and evaluation of aromatic heterocyclic derivatives as potent antifungal agents” (Eur J Med Chem, 2017)
Converted amounts (≈) assume the structure as drawn.

Legend:
Assay type in all cases: functional
Aspergillus fumigatus = assay: Antifungal activity against Aspergillus fumigatus GIM 3.524 by broth microdilution method
In short: (§1)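 Serial twofold-style dilution in growth medium per NCCLS broth microdilution guidelines. Compounds dissolved in DMSO before dilution. Fluconazole and itraconazole served as positive controls. MIC was read as the lowest concentration that prevents visible fungal growth.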

Candida albicans [1] = assay: Antifungal activity against Candida albicans ATCC SC5314 by broth microdilution method; in short: as §1
Cryptococcus neoformans = assay: Antifungal activity against Cryptococcus neoformans cgmcc 2.3161 by broth microdilution method; in short: as §1
Candida albicans [2] = assay: Antifungal activity against Candida albicans CPCC 400523 by broth microdilution method; in short: as §1
Candida tropicalis = assay: Antifungal activity against Candida tropicalis cgmcc 2.3739 by broth microdilution method; in short: as §1

SMILES: CC(C)OC(=O)[C@H](Cn1ccnc1)NC(=O)c1ccc(-c2ccccc2F)cc1
- MIC (Aspergillus fumigatus): > 16 µg/mL
- MIC (Candida albicans [1]): 0.0625 µg/mL (≈ 0.158 µM)
- MIC (Cryptococcus neoformans): 1 µg/mL (≈ 2.53 µM)
- MIC (Candida albicans [2]): 0.25 µg/mL (≈ 0.632 µM)
- MIC (Candida tropicalis): 0.0625 µg/mL (≈ 0.158 µM)

SMILES: CC(C)COC(=O)[C@H](Cn1ccnc1)NC(=O)c1coc(-c2ccccc2)n1
- MIC (Aspergillus fumigatus): > 16 µg/mL
- MIC (Candida albicans [1]): > 16 µg/mL
- MIC (Cryptococcus neoformans): > 16 µg/mL
- MIC (Candida albicans [2]): > 16 µg/mL
- MIC (Candida tropicalis): 4 µg/mL (≈ 10.5 µM)

SMILES: Cc1cc(C(=O)N[C@@H](Cn2ccnc2)C(=O)OCC(C)C)nn1-c1ccccc1
- MIC (Aspergillus fumigatus): > 16 µg/mL
- MIC (Candida albicans [1]): > 16 µg/mL
- MIC (Cryptococcus neoformans): > 16 µg/mL
- MIC (Candida albicans [2]): > 16 µg/mL
- MIC (Candida tropicalis): 4 µg/mL (≈ 10.1 µM)

SMILES: Cc1ccc(-c2cc(C(=O)N[C@@H](Cn3ccnc3)C(=O)OC(C)C)no2)cc1
- MIC (Aspergillus fumigatus): 8 µg/mL (≈ 20.9 µM)
- MIC (Candida albicans [1]): 0.25 µg/mL (≈ 0.654 µM)
- MIC (Cryptococcus neoformans): 2 µg/mL (≈ 5.23 µM)
- MIC (Candida albicans [2]): 0.5 µg/mL (≈ 1.31 µM)
- MIC (Candida tropicalis): 0.0312 µg/mL (≈ 0.0817 µM)

SMILES: CC(C)COC(=O)[C@H](Cn1ccnc1)NC(=O)c1cc(-c2ccc(F)cc2)on1
- MIC (Aspergillus fumigatus): 8 µg/mL (≈ 20 µM)
- MIC (Candida albicans [1]): 0.5 µg/mL (≈ 1.25 µM)
- MIC (Cryptococcus neoformans): 0.5 µg/mL (≈ 1.25 µM)
- MIC (Candida albicans [2]): 2 µg/mL (≈ 4.99 µM)
- MIC (Candida tropicalis): 0.0312 µg/mL (≈ 0.078 µM)

SMILES: CC(C)OC(=O)[C@H](Cn1ccnc1)NC(=O)c1cc(-c2ccc(Br)cc2)on1
- MIC (Aspergillus fumigatus): > 16 µg/mL
- MIC (Candida albicans [1]): 0.0625 µg/mL (≈ 0.14 µM)
- MIC (Cryptococcus neoformans): 2 µg/mL (≈ 4.47 µM)
- MIC (Candida albicans [2]): 0.25 µg/mL (≈ 0.559 µM)
- MIC (Candida tropicalis): 0.0312 µg/mL (≈ 0.0699 µM)

SMILES: CC(C)OC(=O)[C@H](Cn1ccnc1)NC(=O)c1ccc(-c2ccccc2)nc1
- MIC (Aspergillus fumigatus): > 16 µg/mL
- MIC (Candida albicans [1]): 2 µg/mL (≈ 5.28 µM)
- MIC (Cryptococcus neoformans): 16 µg/mL (≈ 42.3 µM)
- MIC (Candida albicans [2]): 4 µg/mL (≈ 10.6 µM)
- MIC (Candida tropicalis): 1 µg/mL (≈ 2.64 µM)

SMILES: Cc1nc(-c2ccccc2)sc1C(=O)N[C@@H](Cn1ccnc1)C(=O)OC(C)C
- MIC (Aspergillus fumigatus): > 16 µg/mL
- MIC (Candida albicans [1]): 2 µg/mL (≈ 5.02 µM)
- MIC (Cryptococcus neoformans): 16 µg/mL (≈ 40.2 µM)
- MIC (Candida albicans [2]): 2 µg/mL (≈ 5.02 µM)
- MIC (Candida tropicalis): 0.25 µg/mL (≈ 0.627 µM)

SMILES: Cc1nc(-c2ccccc2)sc1C(=O)N[C@@H](Cn1ccnc1)C(=O)OCC(C)C
- MIC (Aspergillus fumigatus): > 16 µg/mL
- MIC (Candida albicans [1]): 0.25 µg/mL (≈ 0.606 µM)
- MIC (Cryptococcus neoformans): 8 µg/mL (≈ 19.4 µM)
- MIC (Candida albicans [2]): 1 µg/mL (≈ 2.42 µM)
- MIC (Candida tropicalis): 0.125 µg/mL (≈ 0.303 µM)

SMILES: CC(C)COC(=O)[C@H](Cn1ccnc1)NC(=O)c1nc(-c2ccccc2)cs1
- MIC (Aspergillus fumigatus): > 16 µg/mL
- MIC (Candida albicans [1]): > 16 µg/mL
- MIC (Cryptococcus neoformans): 2 µg/mL (≈ 5.02 µM)
- MIC (Candida albicans [2]): > 16 µg/mL
- MIC (Candida tropicalis): 0.125 µg/mL (≈ 0.314 µM)

SMILES: CC(C)OC(=O)[C@H](Cn1ccnc1)NC(=O)c1coc(-c2ccccc2)n1
- MIC (Aspergillus fumigatus): > 16 µg/mL
- MIC (Candida albicans [1]): > 16 µg/mL
- MIC (Cryptococcus neoformans): > 16 µg/mL
- MIC (Candida albicans [2]): > 16 µg/mL
- MIC (Candida tropicalis): 8 µg/mL (≈ 21.7 µM)

SMILES: CC(C)OC(=O)[C@H](Cn1ccnc1)NC(=O)c1csc(-c2ccccc2)n1
- MIC (Aspergillus fumigatus): > 16 µg/mL
- MIC (Candida albicans [1]): > 16 µg/mL
- MIC (Cryptococcus neoformans): > 16 µg/mL
- MIC (Candida albicans [2]): > 16 µg/mL
- MIC (Candida tropicalis): > 16 µg/mL

SMILES: Cc1ccc(-c2cc(C(=O)N[C@@H](Cn3ccnc3)C(=O)OCC(C)C)no2)cc1
- MIC (Aspergillus fumigatus): 8 µg/mL (≈ 20.2 µM)
- MIC (Candida albicans [1]): 0.125 µg/mL (≈ 0.315 µM)
- MIC (Cryptococcus neoformans): 0.5 µg/mL (≈ 1.26 µM)
- MIC (Candida albicans [2]): 0.5 µg/mL (≈ 1.26 µM)
- MIC (Candida tropicalis): 0.0312 µg/mL (≈ 0.0788 µM)

SMILES: CC(C)COC(=O)[C@H](Cn1ccnc1)NC(=O)c1csc(-c2ccccc2)n1
- MIC (Aspergillus fumigatus): > 16 µg/mL
- MIC (Candida albicans [1]): > 16 µg/mL
- MIC (Cryptococcus neoformans): > 16 µg/mL
- MIC (Candida albicans [2]): > 16 µg/mL
- MIC (Candida tropicalis): > 16 µg/mL

SMILES: CC(C)OC(=O)[C@H](Cn1ccnc1)NC(=O)c1cnc(-c2ccccc2)nc1
- MIC (Aspergillus fumigatus): > 16 µg/mL
- MIC (Candida albicans [1]): 0.25 µg/mL (≈ 0.659 µM)
- MIC (Cryptococcus neoformans): 8 µg/mL (≈ 21.1 µM)
- MIC (Candida albicans [2]): 1 µg/mL (≈ 2.64 µM)
- MIC (Candida tropicalis): 0.0625 µg/mL (≈ 0.165 µM)

SMILES: CC(C)OC(=O)[C@H](Cn1ccnc1)NC(=O)c1nc(-c2ccccc2)cs1
- MIC (Aspergillus fumigatus): > 16 µg/mL
- MIC (Candida albicans [1]): > 16 µg/mL
- MIC (Cryptococcus neoformans): 2 µg/mL (≈ 5.2 µM)
- MIC (Candida albicans [2]): > 16 µg/mL
- MIC (Candida tropicalis): 0.0625 µg/mL (≈ 0.163 µM)

SMILES: CC(C)OC(=O)[C@H](Cn1ccnc1)NC(=O)c1cc(-c2ccc(F)cc2)on1
- MIC (Aspergillus fumigatus): 8 µg/mL (≈ 20.7 µM)
- MIC (Candida albicans [1]): 1 µg/mL (≈ 2.59 µM)
- MIC (Cryptococcus neoformans): 2 µg/mL (≈ 5.18 µM)
- MIC (Candida albicans [2]): 2 µg/mL (≈ 5.18 µM)
- MIC (Candida tropicalis): 0.0312 µg/mL (≈ 0.0809 µM)

SMILES: CC(C)COC(=O)[C@H](Cn1ccnc1)NC(=O)c1cc(-c2ccc(Br)cc2)on1
- MIC (Aspergillus fumigatus): > 16 µg/mL
- MIC (Candida albicans [1]): 0.0312 µg/mL (≈ 0.0677 µM)
- MIC (Cryptococcus neoformans): 2 µg/mL (≈ 4.34 µM)
- MIC (Candida albicans [2]): 0.125 µg/mL (≈ 0.271 µM)
- MIC (Candida tropicalis): 0.0312 µg/mL (≈ 0.0677 µM)

SMILES: CC(C)COC(=O)[C@H](Cn1ccnc1)NC(=O)c1cnc(-c2ccccc2)nc1
- MIC (Aspergillus fumigatus): > 16 µg/mL
- MIC (Candida albicans [1]): 0.25 µg/mL (≈ 0.635 µM)
- MIC (Cryptococcus neoformans): 2 µg/mL (≈ 5.08 µM)
- MIC (Candida albicans [2]): 0.5 µg/mL (≈ 1.27 µM)
- MIC (Candida tropicalis): 0.125 µg/mL (≈ 0.318 µM)

SMILES: Cc1cc(C(=O)N[C@@H](Cn2ccnc2)C(=O)OC(C)C)nn1-c1ccccc1
- MIC (Aspergillus fumigatus): > 16 µg/mL
- MIC (Candida albicans [1]): > 16 µg/mL
- MIC (Cryptococcus neoformans): > 16 µg/mL
- MIC (Candida albicans [2]): > 16 µg/mL
- MIC (Candida tropicalis): 4 µg/mL (≈ 10.5 µM)
